# Measured values from ChEMBL document CHEMBL4689842, “EUbOPEN Chemogenomics Library wave 1” (2021).
# Test system: Fibroblast
# Assay: Multiplex assay against human fibroblast
# Assay type: toxicity, cell-based
# Method in brief: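 Cells were classed with CellPathfinder machine-learning gating, first as Hoechst high-intensity objects or normal cells, then (normal cells) as healthy, pyknosed or fragmented nuclei, and finally (pyknosed cells) as mitotic or apoptotic. Staining of live cells at seeding used Hoechst33342, BioTracker Green Microtubule Cytoskeleton Dye, MitoTracker Red and Annexin V Alexa Fluor 680, with imaging on a CQ1 microscope at 37°C and 5% CO2 after compound addition. Tubulin, mitochondrial-mass and membrane-permeability phenotypes are per cents of healthy-nucleus cells.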
# [1] = 12 h, 1 µM, compound concentration 1 uM, replicate 1
# [2] = 12 h, 1 µM, compound concentration 1 uM, replicate 2
# [3] = 12 h, 10 µM, compound concentration 10 uM, replicate 1
# [4] = 12 h, 10 µM, compound concentration 10 uM, replicate 2
# [5] = 24 h, 1 µM, compound concentration 1 uM, replicate 1
# [6] = 24 h, 1 µM, compound concentration 1 uM, replicate 2
# [7] = 24 h, 10 µM, compound concentration 10 uM, replicate 1
# [8] = 24 h, 10 µM, compound concentration 10 uM, replicate 2
# [9] = 48 h, 1 µM, compound concentration 1 uM, replicate 1
# [10] = 48 h, 1 µM, compound concentration 1 uM, replicate 2
# [11] = 48 h, 10 µM, compound concentration 10 uM, replicate 1
# [12] = 48 h, 10 µM, compound concentration 10 uM, replicate 2
structure (smiles),measurement,setting,value
CC[C@H](C)C(=O)O[C@H]1C[C@@H](C)C=C2C=C[C@H](C)[C@H](CC[C@@H]3C[C@@H](O)CC(=O)O3)[C@H]21 [LOVASTATIN],Population Apoptotic (%),[1],63%
same,Population Fragmented Nuclei (%),[1],33%
same,Population Healthy Nuclei (%),[1],35%
same,Population Hoechst High Intensity Objects (%),[1],13%
same,Population Membrane Permeable-Phenotype (%),[1],23%
same,Population Mitochondria Different-Phenotype (%),[1],14%
same,Population Mitotic Cells (%),[1],36%
same,Population Normal (%),[1],86%
same,Population Pyknosed Nuclei (%),[1],31%
same,Population Tubulin-Different-Phenotype (%),[1],42%
same,Total Cell Count,[1],69
same,Population Apoptotic (%),[2],25%
same,Population Fragmented Nuclei (%),[2],22%
same,Population Healthy Nuclei (%),[2],68%
same,Population Hoechst High Intensity Objects (%),[2],11%
same,Population Membrane Permeable-Phenotype (%),[2],3%
same,Population Mitochondria Different-Phenotype (%),[2],6%
same,Population Mitotic Cells (%),[2],75%
same,Population Normal (%),[2],88%
same,Population Pyknosed Nuclei (%),[2],8%
same,Population Tubulin-Different-Phenotype (%),[2],3%
same,Total Cell Count,[2],87
same,Population Apoptotic (%),[3],50%
same,Population Fragmented Nuclei (%),[3],33%
same,Population Healthy Nuclei (%),[3],45%
same,Population Hoechst High Intensity Objects (%),[3],13%
same,Population Membrane Permeable-Phenotype (%),[3],22%
same,Population Mitochondria Different-Phenotype (%),[3],13%
same,Population Mitotic Cells (%),[3],50%
same,Population Normal (%),[3],86%
same,Population Pyknosed Nuclei (%),[3],22%
same,Population Tubulin-Different-Phenotype (%),[3],42%
same,Total Cell Count,[3],115
same,Population Apoptotic (%),[4],100%
same,Population Fragmented Nuclei (%),[4],4%
same,Population Healthy Nuclei (%),[4],90%
same,Population Hoechst High Intensity Objects (%),[4],8%
same,Population Membrane Permeable-Phenotype (%),[4],10%
same,Population Mitochondria Different-Phenotype (%),[4],12%
same,Population Mitotic Cells (%),[4],0%
same,Population Normal (%),[4],91%
same,Population Pyknosed Nuclei (%),[4],4%
same,Population Tubulin-Different-Phenotype (%),[4],20%
same,Total Cell Count,[4],54
same,Population Apoptotic (%),[5],44%
same,Population Fragmented Nuclei (%),[5],36%
same,Population Healthy Nuclei (%),[5],47%
same,Population Hoechst High Intensity Objects (%),[5],11%
same,Population Membrane Permeable-Phenotype (%),[5],11%
same,Population Mitochondria Different-Phenotype (%),[5],15%
same,Population Mitotic Cells (%),[5],55%
same,Population Normal (%),[5],88%
same,Population Pyknosed Nuclei (%),[5],16%
same,Population Tubulin-Different-Phenotype (%),[5],38%
same,Total Cell Count,[5],62
same,Population Apoptotic (%),[6],40%
same,Population Fragmented Nuclei (%),[6],22%
same,Population Healthy Nuclei (%),[6],70%
same,Population Hoechst High Intensity Objects (%),[6],9%
same,Population Membrane Permeable-Phenotype (%),[6],0%
same,Population Mitochondria Different-Phenotype (%),[6],4%
same,Population Mitotic Cells (%),[6],60%
same,Population Normal (%),[6],90%
same,Population Pyknosed Nuclei (%),[6],7%
same,Population Tubulin-Different-Phenotype (%),[6],4%
same,Total Cell Count,[6],93
same,Population Apoptotic (%),[7],43%
same,Population Fragmented Nuclei (%),[7],26%
same,Population Healthy Nuclei (%),[7],48%
same,Population Hoechst High Intensity Objects (%),[7],14%
same,Population Membrane Permeable-Phenotype (%),[7],19%
same,Population Mitochondria Different-Phenotype (%),[7],10%
same,Population Mitotic Cells (%),[7],56%
same,Population Normal (%),[7],85%
same,Population Pyknosed Nuclei (%),[7],24%
same,Population Tubulin-Different-Phenotype (%),[7],28%
same,Total Cell Count,[7],110
same,Population Apoptotic (%),[8],28%
same,Population Fragmented Nuclei (%),[8],8%
same,Population Healthy Nuclei (%),[8],79%
same,Population Hoechst High Intensity Objects (%),[8],7%
same,Population Membrane Permeable-Phenotype (%),[8],8%
same,Population Mitochondria Different-Phenotype (%),[8],4%
same,Population Mitotic Cells (%),[8],71%
same,Population Normal (%),[8],92%
same,Population Pyknosed Nuclei (%),[8],11%
same,Population Tubulin-Different-Phenotype (%),[8],23%
same,Total Cell Count,[8],74
same,Population Apoptotic (%),[9],66%
same,Population Fragmented Nuclei (%),[9],55%
same,Population Healthy Nuclei (%),[9],39%
same,Population Hoechst High Intensity Objects (%),[9],9%
same,Population Membrane Permeable-Phenotype (%),[9],26%
same,Population Mitochondria Different-Phenotype (%),[9],0%
same,Population Mitotic Cells (%),[9],33%
same,Population Normal (%),[9],90%
same,Population Pyknosed Nuclei (%),[9],5%
same,Population Tubulin-Different-Phenotype (%),[9],39%
same,Total Cell Count,[9],64
same,Population Apoptotic (%),[10],33%
same,Population Fragmented Nuclei (%),[10],17%
same,Population Healthy Nuclei (%),[10],73%
same,Population Hoechst High Intensity Objects (%),[10],7%
same,Population Membrane Permeable-Phenotype (%),[10],23%
same,Population Mitochondria Different-Phenotype (%),[10],6%
same,Population Mitotic Cells (%),[10],66%
same,Population Normal (%),[10],92%
same,Population Pyknosed Nuclei (%),[10],9%
same,Population Tubulin-Different-Phenotype (%),[10],23%
same,Total Cell Count,[10],69
same,Population Apoptotic (%),[11],71%
same,Population Fragmented Nuclei (%),[11],58%
same,Population Healthy Nuclei (%),[11],33%
same,Population Hoechst High Intensity Objects (%),[11],20%
same,Population Membrane Permeable-Phenotype (%),[11],19%
same,Population Mitochondria Different-Phenotype (%),[11],3%
same,Population Mitotic Cells (%),[11],28%
same,Population Normal (%),[11],80%
same,Population Pyknosed Nuclei (%),[11],7%
same,Population Tubulin-Different-Phenotype (%),[11],29%
same,Total Cell Count,[11],115
same,Population Fragmented Nuclei (%),[12],37%
same,Population Healthy Nuclei (%),[12],52%
same,Population Hoechst High Intensity Objects (%),[12],15%
same,Population Membrane Permeable-Phenotype (%),[12],14%
same,Population Mitochondria Different-Phenotype (%),[12],2%
same,Population Normal (%),[12],84%
same,Population Pyknosed Nuclei (%),[12],10%
same,Population Tubulin-Different-Phenotype (%),[12],34%
same,Total Cell Count,[12],79
